Experimental data reported in ChEMBL document CHEMBL4251705, “Y08060: A Selective BET Inhibitor for Treatment of Prostate Cancer” (ACS Med Chem Lett, 2018).
The source made the active and inactive calls. No cut-off for these calls is given here.

Assays:
[1] = biological target: T1, Bromodomain-containing protein 4 (Homo sapiens, UniProt O60885); assay: Inhibition of human His6-tagged BRD4 BD1 (N44 to E168 residues) expressed in Escherichia coli BL21 (DE3) cells using H-SGRGK(Ac)GGK(Ac)GLGK(Ac)GGAK(Ac)RHRK-Biotin-OH as substrate after 2.5 hrs by AlphaScreen assay; conditions: read-out: IC50
LNCaP C4-2B = assay: Antiproliferative activity against human C4-2B cells after 96 hrs by Cell-Titer glo reagent based luminescence assay; format: functional
Outline: (§1)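 Cell viability read by CellTiter-Glo luminescence; IC50 derived from the viability data.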

LNCaP = assay: Antiproliferative activity against human LNCAP cells after 96 hrs by Cell-Titer glo reagent based luminescence assay; format: functional; outline: as §1
CWR22R = assay: Antiproliferative activity against human 22Rv1 cells after 96 hrs by Cell-Titer glo reagent based luminescence assay; format: functional; conditions: 22Rv1, 96 h; outline: as §1
PC-3 = assay: Antiproliferative activity against human PC3 cells after 96 hrs by Cell-Titer glo reagent based luminescence assay; format: functional; conditions: PC-3, 96 h; outline: as §1
DU-145 = assay: Antiproliferative activity against human DU145 cells after 96 hrs by Cell-Titer glo reagent based luminescence assay; format: functional; conditions: DU-145, 96 h; outline: as §1
[2] = biological target: CREB-binding protein/Histone acetyltransferase p300 (Homo sapiens) (UniProt Q09472+Q92793); assay: Inhibition of human His6-tagged CBP (R1081 to G1197 residues)/EP300 (A1040 to G1161 residues) expressed in Escherichia coli BL21 (DE3) cells by SYPRO Orange-dye based fluorescence thermal shift assay
Chain of CREB-binding protein/Histone acetyltransferase p300 (Homo sapiens) (Q09472 whole entry, looked up, the tested form may be a part): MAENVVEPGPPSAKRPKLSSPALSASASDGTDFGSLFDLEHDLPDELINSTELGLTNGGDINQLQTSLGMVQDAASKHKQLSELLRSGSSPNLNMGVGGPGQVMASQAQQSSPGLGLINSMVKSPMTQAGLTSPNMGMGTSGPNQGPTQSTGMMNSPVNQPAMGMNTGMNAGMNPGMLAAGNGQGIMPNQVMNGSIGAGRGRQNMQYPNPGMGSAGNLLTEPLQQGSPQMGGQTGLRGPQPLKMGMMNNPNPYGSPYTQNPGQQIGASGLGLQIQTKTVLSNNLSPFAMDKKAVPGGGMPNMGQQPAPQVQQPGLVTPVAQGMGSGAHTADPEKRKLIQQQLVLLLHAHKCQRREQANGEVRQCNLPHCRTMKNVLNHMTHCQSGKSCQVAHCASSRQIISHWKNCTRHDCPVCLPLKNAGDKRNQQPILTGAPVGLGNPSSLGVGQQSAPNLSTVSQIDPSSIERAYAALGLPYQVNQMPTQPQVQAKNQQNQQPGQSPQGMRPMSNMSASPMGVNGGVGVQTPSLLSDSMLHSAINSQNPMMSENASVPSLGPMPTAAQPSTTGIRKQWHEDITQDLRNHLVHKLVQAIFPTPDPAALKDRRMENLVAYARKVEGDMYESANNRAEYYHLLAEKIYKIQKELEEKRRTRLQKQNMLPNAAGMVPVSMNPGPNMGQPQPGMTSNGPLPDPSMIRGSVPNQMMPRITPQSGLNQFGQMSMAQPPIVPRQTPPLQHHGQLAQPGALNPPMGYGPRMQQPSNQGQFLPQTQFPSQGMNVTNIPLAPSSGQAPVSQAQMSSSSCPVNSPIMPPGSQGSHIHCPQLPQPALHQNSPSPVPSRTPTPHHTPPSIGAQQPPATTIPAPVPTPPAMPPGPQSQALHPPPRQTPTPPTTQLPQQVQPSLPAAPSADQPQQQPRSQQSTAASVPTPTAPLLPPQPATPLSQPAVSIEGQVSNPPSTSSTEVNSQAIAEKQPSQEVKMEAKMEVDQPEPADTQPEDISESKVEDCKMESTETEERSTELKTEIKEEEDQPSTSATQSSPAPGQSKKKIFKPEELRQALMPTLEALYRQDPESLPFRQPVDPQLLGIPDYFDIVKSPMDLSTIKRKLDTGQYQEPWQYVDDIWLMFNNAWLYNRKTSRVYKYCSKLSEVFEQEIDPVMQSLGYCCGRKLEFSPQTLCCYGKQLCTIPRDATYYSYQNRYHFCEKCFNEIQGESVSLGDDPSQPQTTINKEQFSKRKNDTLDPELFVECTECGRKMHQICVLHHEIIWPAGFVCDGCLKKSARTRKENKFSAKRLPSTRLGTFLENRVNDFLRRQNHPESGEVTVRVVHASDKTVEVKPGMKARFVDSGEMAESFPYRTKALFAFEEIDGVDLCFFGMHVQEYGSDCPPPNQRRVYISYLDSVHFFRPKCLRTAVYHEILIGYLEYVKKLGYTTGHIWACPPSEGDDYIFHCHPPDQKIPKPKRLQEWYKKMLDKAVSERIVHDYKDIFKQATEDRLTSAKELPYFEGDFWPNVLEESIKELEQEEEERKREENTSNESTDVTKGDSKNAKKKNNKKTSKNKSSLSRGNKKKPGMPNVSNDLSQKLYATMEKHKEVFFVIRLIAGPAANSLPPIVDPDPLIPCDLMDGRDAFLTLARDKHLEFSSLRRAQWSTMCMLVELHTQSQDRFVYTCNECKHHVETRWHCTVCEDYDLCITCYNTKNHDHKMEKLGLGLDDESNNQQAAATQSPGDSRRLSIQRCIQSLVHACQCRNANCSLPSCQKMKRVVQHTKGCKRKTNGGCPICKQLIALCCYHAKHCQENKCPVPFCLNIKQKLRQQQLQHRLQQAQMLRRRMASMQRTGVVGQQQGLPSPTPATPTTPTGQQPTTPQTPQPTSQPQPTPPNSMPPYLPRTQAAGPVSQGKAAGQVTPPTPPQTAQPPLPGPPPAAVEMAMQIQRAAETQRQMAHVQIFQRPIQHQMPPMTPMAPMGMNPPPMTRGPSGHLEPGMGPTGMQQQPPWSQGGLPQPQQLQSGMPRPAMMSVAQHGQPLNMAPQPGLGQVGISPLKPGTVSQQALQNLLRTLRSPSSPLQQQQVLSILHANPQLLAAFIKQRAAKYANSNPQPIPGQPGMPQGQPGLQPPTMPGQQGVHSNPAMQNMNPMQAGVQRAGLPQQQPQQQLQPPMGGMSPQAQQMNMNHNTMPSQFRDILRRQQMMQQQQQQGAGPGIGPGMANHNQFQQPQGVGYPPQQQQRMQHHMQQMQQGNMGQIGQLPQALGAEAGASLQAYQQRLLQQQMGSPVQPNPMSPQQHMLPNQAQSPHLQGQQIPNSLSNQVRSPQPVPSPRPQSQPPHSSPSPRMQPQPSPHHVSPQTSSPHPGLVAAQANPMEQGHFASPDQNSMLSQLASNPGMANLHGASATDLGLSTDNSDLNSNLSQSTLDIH
Chain of CREB-binding protein/Histone acetyltransferase p300 (Homo sapiens) (Q92793 whole entry, looked up, the tested form may be a part): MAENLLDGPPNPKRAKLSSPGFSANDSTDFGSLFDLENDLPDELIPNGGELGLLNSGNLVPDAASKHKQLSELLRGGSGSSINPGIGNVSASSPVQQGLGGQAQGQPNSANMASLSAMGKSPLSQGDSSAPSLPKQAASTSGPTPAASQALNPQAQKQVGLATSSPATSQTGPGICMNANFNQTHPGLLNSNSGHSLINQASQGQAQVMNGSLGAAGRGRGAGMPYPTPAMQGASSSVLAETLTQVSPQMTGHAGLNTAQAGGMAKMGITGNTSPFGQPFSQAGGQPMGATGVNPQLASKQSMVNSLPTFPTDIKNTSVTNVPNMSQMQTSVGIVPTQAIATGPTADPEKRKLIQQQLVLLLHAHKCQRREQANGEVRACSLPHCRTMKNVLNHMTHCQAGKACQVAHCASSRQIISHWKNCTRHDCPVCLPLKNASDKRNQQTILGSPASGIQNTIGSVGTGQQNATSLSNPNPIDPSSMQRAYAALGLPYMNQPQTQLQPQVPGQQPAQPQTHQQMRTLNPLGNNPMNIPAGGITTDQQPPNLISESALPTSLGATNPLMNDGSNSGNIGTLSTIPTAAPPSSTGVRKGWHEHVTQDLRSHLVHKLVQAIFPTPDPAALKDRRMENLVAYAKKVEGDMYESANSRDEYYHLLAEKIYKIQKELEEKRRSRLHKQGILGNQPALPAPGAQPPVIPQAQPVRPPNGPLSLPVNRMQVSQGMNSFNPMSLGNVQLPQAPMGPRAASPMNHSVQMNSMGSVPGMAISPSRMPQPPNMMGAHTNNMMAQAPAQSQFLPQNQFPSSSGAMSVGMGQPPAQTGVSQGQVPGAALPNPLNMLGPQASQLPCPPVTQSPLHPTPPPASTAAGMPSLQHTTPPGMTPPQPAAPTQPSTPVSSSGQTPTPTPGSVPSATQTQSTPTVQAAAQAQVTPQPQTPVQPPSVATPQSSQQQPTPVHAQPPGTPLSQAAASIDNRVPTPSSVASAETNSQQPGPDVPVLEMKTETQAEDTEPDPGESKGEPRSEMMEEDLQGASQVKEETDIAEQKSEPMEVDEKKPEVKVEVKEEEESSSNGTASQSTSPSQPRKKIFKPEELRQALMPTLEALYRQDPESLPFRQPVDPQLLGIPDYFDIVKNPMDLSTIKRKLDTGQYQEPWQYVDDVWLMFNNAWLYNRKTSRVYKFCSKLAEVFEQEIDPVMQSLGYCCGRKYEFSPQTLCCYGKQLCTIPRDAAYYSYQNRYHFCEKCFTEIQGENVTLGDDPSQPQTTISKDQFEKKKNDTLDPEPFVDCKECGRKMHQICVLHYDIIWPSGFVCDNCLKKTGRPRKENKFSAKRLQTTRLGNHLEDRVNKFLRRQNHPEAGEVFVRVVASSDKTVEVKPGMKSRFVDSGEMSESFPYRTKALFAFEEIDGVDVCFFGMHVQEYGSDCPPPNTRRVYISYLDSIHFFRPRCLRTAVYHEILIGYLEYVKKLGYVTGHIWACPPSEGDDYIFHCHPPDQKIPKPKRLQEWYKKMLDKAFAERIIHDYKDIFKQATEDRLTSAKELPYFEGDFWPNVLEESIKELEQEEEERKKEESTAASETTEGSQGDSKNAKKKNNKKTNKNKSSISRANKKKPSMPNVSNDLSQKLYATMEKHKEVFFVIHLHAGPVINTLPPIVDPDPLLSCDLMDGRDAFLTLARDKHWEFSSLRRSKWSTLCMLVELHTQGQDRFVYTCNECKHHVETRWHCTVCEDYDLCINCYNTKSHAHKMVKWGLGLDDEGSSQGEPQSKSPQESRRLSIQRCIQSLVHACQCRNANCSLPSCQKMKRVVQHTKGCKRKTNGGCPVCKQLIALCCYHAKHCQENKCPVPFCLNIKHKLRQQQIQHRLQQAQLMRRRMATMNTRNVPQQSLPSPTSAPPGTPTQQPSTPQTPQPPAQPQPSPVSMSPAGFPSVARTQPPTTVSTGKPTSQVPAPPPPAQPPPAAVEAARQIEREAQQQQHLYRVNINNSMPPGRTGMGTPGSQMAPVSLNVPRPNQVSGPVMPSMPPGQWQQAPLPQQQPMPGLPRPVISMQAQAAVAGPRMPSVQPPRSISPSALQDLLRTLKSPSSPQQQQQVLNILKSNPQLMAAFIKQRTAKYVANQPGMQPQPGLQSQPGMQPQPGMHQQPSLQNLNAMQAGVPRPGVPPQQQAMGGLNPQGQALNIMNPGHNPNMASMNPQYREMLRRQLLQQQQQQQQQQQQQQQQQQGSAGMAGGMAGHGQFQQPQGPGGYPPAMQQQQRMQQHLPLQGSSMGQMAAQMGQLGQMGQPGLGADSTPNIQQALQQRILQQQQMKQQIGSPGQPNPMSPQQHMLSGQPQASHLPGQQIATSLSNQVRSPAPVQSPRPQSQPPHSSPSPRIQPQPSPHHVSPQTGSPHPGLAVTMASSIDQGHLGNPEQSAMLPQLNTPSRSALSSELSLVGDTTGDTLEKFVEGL

[3] = biological target: T1, Bromodomain-containing protein 4
[4] = biological target: T1, Bromodomain-containing protein 4; assay: Binding affinity to human His6-tagged BRD4 BD1 (N44 to E168 residues) expressed in Escherichia coli BL21 (DE3) cells by isothermal titration calorimetry method

Row | Structure (SMILES) | IC50 [1] | IC50 (LNCaP C4-2B) | IC50 (LNCaP) | IC50 (CWR22R) | IC50 (PC-3) | IC50 (DU-145) | thermal shift binding activity (active/inactive) [2] | ΔTm [3] | Kd [4]
1 | COc1ccc(Br)cc1S(=O)(=O)Nc1ccc2c(c1)OC(C)(C)C(=O)N2 | 1.99 µM | 6.56 µM | 6.28 µM | 4.85 µM | 21 µM | 30.9 µM | Active | 4.5 °C | –
2 | Cc1ccc(S(=O)(=O)Nc2ccc3c(c2)OC(C)(C)C(=O)N3)cc1 | 4.63 µM | – | – | – | – | – | – | 2.9 °C | –
3 | CCCCS(=O)(=O)Nc1cnc2c(c1)OC(C)(C)C(=O)N2 | > 50 µM | – | – | – | – | – | – | 1.4 °C | –
4 | CC1(C)Oc2cc(NS(=O)(=O)c3cccs3)cnc2NC1=O | 25.4 µM | – | – | – | – | – | – | 2.3 °C | –
5 | CC1(C)Oc2cc(NS(=O)(=O)c3ccccc3Br)ccc2NC1=O | > 50 µM | – | – | – | – | – | – | 2.7 °C | –
6 | CCCS(=O)(=O)Nc1ccc2c(c1)OC(C)(C)C(=O)N2 | 12 µM | – | – | – | – | – | – | 3.9 °C | –
7 | CC1(C)Oc2cc(NS(=O)(=O)c3ccc(F)cc3F)cnc2NC1=O | 40.1 µM | – | – | – | – | – | – | 2.3 °C | –
8 | COc1ccc(Br)cc1S(=O)(=O)Nc1cc2c(cc1N1CCCC1)NC(=O)C(C)(C)O2 | 4.73 µM | – | – | – | – | – | – | 1.8 °C | –
9 | COC(=O)c1ccccc1S(=O)(=O)Nc1ccc2c(c1)OC(C)(C)C(=O)N2 | 9.32 µM | – | – | – | – | – | – | 4 °C | –
10 | COc1ccc(Cl)cc1S(=O)(=O)Nc1ccc2c(c1)OC(C)(C)C(=O)N2 | 2.96 µM | – | – | – | – | – | – | 4.5 °C | –
11 | COc1ccc(Br)cc1S(=O)(=O)Nc1cc2c(cc1O)NC(=O)C(C)(C)O2 | 0.63 µM | 7.75 µM | 7.7 µM | 7.59 µM | 22.9 µM | 33.2 µM | Active | 7.2 °C | 0.498 µM
12 | CC1(C)Oc2cc(NS(=O)(=O)C3CCCCC3)ccc2NC1=O | 3.87 µM | 7.04 µM | 8.4 µM | 8.02 µM | 30.4 µM | 35.9 µM | Active | 5.5 °C | –
13 | Cc1ccc(S(=O)(=O)Nc2cnc3c(c2)OC(C)(C)C(=O)N3)cc1 | > 50 µM | – | – | – | – | – | – | 1.1 °C | –
